High-throughput results from PubChem.
APOBEC3A inh: blocks human APOBEC3A ssDNA deamination. recombinant A3A, FAM/TAMRA ssDNA deamination fluorescence. inhibition, % at 20 µM. hit rate 0.41% among 330,000. AID 493011;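 active means at least 40% inhibition at 20 µM here, with at most 30% in a related deaminase screen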;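 further: plate controls were A3A with DMSO for no effect and wells lacking A3A enzyme for full effect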
Target sequence (P31941 whole entry, looked up): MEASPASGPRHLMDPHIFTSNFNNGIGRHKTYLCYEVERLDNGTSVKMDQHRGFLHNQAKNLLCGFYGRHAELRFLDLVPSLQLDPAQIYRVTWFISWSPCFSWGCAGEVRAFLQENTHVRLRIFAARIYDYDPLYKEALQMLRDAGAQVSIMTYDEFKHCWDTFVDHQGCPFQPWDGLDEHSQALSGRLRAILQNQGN
UCH37 inh: inhibitors of human deubiquitinating enzyme UCH37; Q9Y5K5; purified proteasome/UCH37, Ub-AMC cleavage fluorescence; inhibition, % (concentration not given with the values); hit rate 0.33% among 330,000;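 active means mean inhibition over replicate wells above about 20%, limit read from the data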;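 further: 0% = compound-free wells with enzyme and 100% = wells lacking proteasome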
Target sequence (Q9Y5K5 whole entry, looked up): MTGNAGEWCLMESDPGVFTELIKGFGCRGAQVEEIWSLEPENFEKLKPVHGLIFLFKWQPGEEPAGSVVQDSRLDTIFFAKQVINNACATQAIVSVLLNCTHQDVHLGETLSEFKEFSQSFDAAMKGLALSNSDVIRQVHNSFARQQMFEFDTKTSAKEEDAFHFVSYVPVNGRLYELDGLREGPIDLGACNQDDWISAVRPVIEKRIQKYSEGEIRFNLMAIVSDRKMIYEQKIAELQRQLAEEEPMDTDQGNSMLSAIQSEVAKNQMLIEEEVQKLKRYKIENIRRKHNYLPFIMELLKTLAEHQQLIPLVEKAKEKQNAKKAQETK
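Material: Human UCH37 enzyme supplied as purified proteasome complex | Schedule: 30 min preincubation with enzyme, 25 min cleavage at room temperature | Detection: AMC fluorescence 355/460 nm | Measure: % inhibition of Ub-AMC cleavage fluorescence | Controls: Wells without proteasome as full block, compound-free enzyme plus substrate as uninhibited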
PolyA inhibitor: yeast polyadenylation inhibition; S. cerevisiae SKY197-pL101 polyadenylation reporter, beta-gal luminescence; efflux-impaired pdr1/pdr3 knockout yeast; score 100 = 6 SD above DMSO; activity score, % at 12 µM; hit rate 0.02% among 300,000;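 active means lowest replicate activity score at least 50, where 100 means six control SD above control mean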;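 further: yeast exposed to compound for 9 h at 30 °C; higher score means more reporter readthrough which indicates perturbed polyadenylation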
Arr AP2 block: human beta-arrestin and AP2 interaction inhibition; FITC-arrestin peptide / GST-AP2 beads, flow cytometry; AP2 beta2 appendage carries R879A mutation; inhibition, % at 10 µM; hit rate 0.31% among 340,000; AID 504490;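 active means inhibition above a set limit, near 3 SD of compounds lacking own fluorescence, cut at about 54% in these data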;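 further: plate controls were DMSO wells for no effect and 5 µM unlabelled arrestin peptide for full effect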
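System: GST-tagged AP2 beta2-adaptin appendage (R879A) on 4 µm glutathione beads / Reagent: FITC-arrestin peptide, 50 nM / Detection: HyperCyt-sampled flow cytometry, FL1 channel, ex 488/em 535 nm / Timing: 12 min plus 1 h, RT / Buffer or medium: PBS plus Tween 20 (0.05%) and BSA (0.1%)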
A3G deaminase: inhibitors of human APOBEC3G DNA deaminase; recombinant A3G, ssDNA deamination FAM/TAMRA fluorescence; Q9HC16; hit rate 0.28% among 330,000; inhibition, % at 20 µM;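 active means inhibition of at least 40% at 20 µM, with no more than 30% in the related APOBEC3A deaminase screen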;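 further: plate controls were DMSO wells with A3G for no effect and wells lacking A3G enzyme for full effect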
AHR act: activators of human aryl hydrocarbon receptor | AID 2796 | hit rate 2.5% among 320,000 | activation, % at 5 µM | P35869 | AHR-responsive luciferase reporter cells, luminescence; in the data active means activation above about 47%;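 further: 0% = vehicle wells and 100% = reference agonist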
Numbers without * were called inactive; · = no result shown. Compounds with a hit are over-represented: about 3.4% of the library has one in this group of screens.

SMILES | APOBEC3A inh | UCH37 inh | PolyA inhibitor | Arr AP2 block | A3G deaminase | AHR act
Cc1ccc2c(c1)c(C)c(C)n2CC(O)Cn1nc(C)cc1C (configuration not stated) | 2 | 0 | 19 | 7 | 1 | 61*
Cc1oc(N=Cc2ccc(F)cc2)c(C#N)c1C | · | -1 | · | · | · | ·
COc1ccc(/C=C/c2nc(N)nc(-c3ccccc3O)n2)cc1 | 7 | 2 | 8 | -9 | 1 | 59*
C=CCn1c(C)cc(C2=NNC(=Nc3ccc(C)cc3)SC2)c1C | 1 | 29* | 1 | 26 | -5 | 8
O=C1c2cccc3cccc(c23)C(=O)N1CCCN(C(=O)c1cccs1)c1cccc(F)c1 | 1 | -13 | 8 | 4 | -1 | 51*
COc1ccc(C=NNc2cc(C)nc(-n3nc(C)cc3C)n2)c(OC)c1 | · | 1 | · | · | · | ·
CCN1CCN(C(=S)NC(=O)c2cc(OC)c(OC)c(OC)c2)CC1 | -6 | -1 | · | -18 | -9 | 0
Fc1ccc(Br)cc1C1C=C(c2cccnc2)Nc2ncnn21 (configuration not stated) | · | -3 | 17 | 23 | · | 59*
Cc1cccc(C)c1OCC(=O)N=Nc1c(O)[nH]c2ccc(Br)cc12 | 1 | 6 | 1 | 4 | -5 | 3
COc1ccc2nc(NC(=O)Nc3cccc4ccccc34)sc2c1 | -5 | -16 | -23 | 3 | -9 | 64*
Oc1c(Br)cc(Br)cc1C=NNc1ccc(Cl)nn1 | · | 7 | · | · | · | ·
CCOc1ccc(C=NNC(=O)c2ccc(Cn3cc([N+](=O)[O-])cn3)o2)cc1 | · | 5 | · | · | · | ·
CCOc1ccc(C(=O)Nc2nnc(C(C)C)s2)cc1OCC | 4 | 4 | 13 | -9 | 1 | 59*
Clc1cccc(N/N=C(\Cc2nc3ccccc3[nH]2)c2ccccc2)c1 | -1 | · | -10 | 2 | -1 | 64*
CCCC(=NNC(=O)c1ccc(CSc2nncn2C)cc1)c1ccccc1 | · | 1 | · | · | · | ·
COc1ccc(/C=N/Nc2cc(C)nc3ccc(OC)cc23)c(OC)c1 | 2 | · | -15 | 34 | 0 | 43
C(=NNc1nn[nH]n1)c1ccccc1 | · | 3 | · | · | · | ·
Cn1c(/C=C/c2cccc(Br)c2)nc2ccccc2c1=O | 1 | -33 | -41 | 14 | -6 | 5
Cc1cc(C=NNC(=O)Cn2c3ccccc3c(=O)c3ccccc32)c(C)n1-c1ccccc1 | · | -56 | · | · | · | ·
Cc1cc2cc(C)c3nnc(SCc4ccccn4)n3c2cc1C | 5 | 5 | -4 | 22 | 1 | 73*
CCC(=O)Nc1c(-c2ccc3ccccc3c2)nc2ccccn12 | 1 | -78 | 13 | 2 | -4 | 50*
C=CCON=CC1=C(O)C(C(=O)OC)C(C)(C)CC1=O (configuration not stated) | · | 4 | · | · | · | ·
Cc1c(Cl)cnc(NC(=O)COC(=O)/C=C/c2ccco2)c1Cl | 20 | -8 | · | 28 | 7 | ·
CCc1ccccc1N1CSC2=C(C#N)C(c3cc(OC)c(OC)cc3OC)CC(=O)N2C1 (configuration not stated) | -3 | 0 | -28 | 20 | 46* | 0
CCN(CC)c1ccc(NC2=C(Cl)C(=O)c3ccccc3C2=O)cc1 | · | 5 | · | 55* | · | 37
SMILES | APOBEC3A inh | UCH37 inh | PolyA inhibitor | Arr AP2 block | A3G deaminase | AHR act
N=C1S/C(=C\c2ccc(-c3cccc(Cl)c3)o2)C(=O)N1c1nccs1 | · | 12 | -15 | 16 | · | 18
O=C(CSc1ccc(C(F)(F)F)cc1[N+](=O)[O-])Nc1ccccc1 | -4 | 7 | -8 | 14 | -10 | 48*
COc1ccc(O)c(C=NNC(=O)CCn2nnc3ccccc32)c1 | · | -22 | · | · | · | ·
S=c1[nH]nc(-c2ccncc2)n1N=C/C=C/c1ccccc1 | · | 8 | · | · | · | ·
COc1cc(OC)cc(-c2nc3cc(C)ccc3o2)c1 | -3 | -1 | -27 | -1 | -4 | 58*
COc1ccc(-c2nc3ccccc3s2)cc1NC(C)=O | -4 | -221 | 3 | 0 | -5 | 57*
COc1nc(Nc2cccc([N+](=O)[O-])c2)nc(OC)n1 | -1 | 5 | -16 | 4 | -3 | 3
Cc1c(/C=N/NC(=O)c2cc(C(C)(C)C)[nH]n2)c2ccccc2n1C | -4 | · | 1 | -9 | -7 | 73*
O=C(Nc1ccccc1O)c1ccc(Cl)cc1 | -1 | 3 | 9 | 16 | -6 | 66*
COc1ccc(C=Nn2c(C)nc3sc(C)c(C)c3c2=O)cc1OC | · | 4 | · | · | · | ·
COc1ccc(C=NNC(=O)c2ccc([N+](=O)[O-])c(C)c2)cc1COc1ccccc1C(N)=O | · | 1 | · | · | · | ·
CC(C=NNC(=O)c1cccnc1)c1ccccc1 (configuration not stated) | · | -3 | · | · | · | ·
Cc1ccc(NC(=O)CN2C(=O)N/C(=C/c3cccn3-c3ccc(C(=O)O)cc3)C2=O)cc1 | · | 21* | · | 10 | · | 2
Cc1c(C=NO)c2ccccn2c1C=O | · | 3 | · | · | · | ·
COCCNC(=O)Cn1nc(-c2ccccc2)c2ccccc2c1=O | -1 | · | 1 | -4 | -3 | -1
Clc1ccc(C2=NCCn3nc4ccccc4c32)cc1 | -3 | 1 | -13 | -1 | -7 | 79*
CCOc1ccc(C=NNC(=O)C(C)Sc2ccccn2)cc1OCC (configuration not stated) | · | 5 | · | · | · | ·
Cn1cc(C(=O)N/N=C/c2cc(Br)cs2)c2ccccc21 | 2 | · | -1 | · | -5 | 50*
Cc1nc(Nc2cccc(F)c2)c2oc3ccccc3c2n1 | 2 | -94 | -44 | 6 | 0 | 49*
Cc1cc(=O)[nH]c(NN=Cc2cccc(Br)c2)n1 | · | 8 | · | · | · | ·
Cc1ccccc1NC(=S)NCc1ccc2c(c1)cc(C)n2C | -5 | 1 | 0 | 0 | -4 | 3
COc1ccc(/C(O)=C2/C(=O)C(=O)N(CCCN3CCOCC3)C2c2ccc(C(C)C)cc2)cc1 (configuration not stated) | -9 | 20* | 7 | 9 | -9 | ·
Cc1cc(C)n(-c2nnc(C)n2N=Cc2ccc(O)cc2)n1 | · | 4 | · | · | · | ·
CCS(=O)(=O)C1=NN2C(=N)/C(=C\c3ccc(OC(=O)c4ccco4)c(OC)c3)C(=O)N=C2S1 | 0 | · | 16 | 40 | -4 | 2
COc1cccc(/C=N\NC(=O)c2sc(N)nc2C)c1OC | 3 | · | -8 | 3 | 2 | 60*
O=C(Nc1ccc2ccccc2c1)c1cccc([N+](=O)[O-])c1 | -2 | 1 | -9 | 34 | -5 | 68*
O=C1C=C(c2cccc(CO)c2)C[C@@H](c2ccc3c(c2)OCO3)C1 | -1 | 2 | · | 7 | -9 | 73*
CC(=NOC(=O)c1ccccc1)c1oc(C)nc1C | · | 3 | · | · | · | ·
c1ccc2c(N3CCCCC3)nc(N3CCCCC3)nc2c1 | 1 | -36 | 2 | 5 | 3 | 9
COc1ccc(Nc2nc(-c3cccs3)cs2)c(OC)c1 | 0 | 4 | -2 | 5 | 3 | 109*
